Series [1] in a line: Drug metabolism in pooled human hepatocytes assessed as disapperance rate at 1 uM by LC-MS/MS analysis. Type of series: ADME, cell-based, Hepatocyte. In a few lines: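 Pooled human hepatocytes in suspension (~0.5 x 10^6 viable cells/mL) were incubated with 1 µM carfilzomib at 37°C under 5% CO2, with or without isoform-selective CYP chemical inhibitors. Reactions were quenched with acetonitrile at 0, 15, 30, 60 and 120 min. Carfilzomib was quantified by non-validated LC-MS/MS after protein precipitation.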

Another series has as its system Plasma. In words: Drug metabolism in plasma of iv dosed human patient with relapsed and refractory hematological malignancies assessed as morpholino-hPhe-Leu-Phe-Leu-diol metabolite formation administered on days 1, 2, 8, 9, 15 and 16 of 28-day cycle over 2 to 10 mins by LC-MS/MS analysis. Type of series: ADME, organism-based. The settings on record: in vivo.
A short description of series [2]: Half life in human patient with relapsed solid tumor at 20 mg/m'2, iv administered on days 1, 2, 8, 9, 15 and 16 of 28-day cycle over 2 to 10 mins measured on day 16 of cycle 1 by LC-MS/MS analysis. Type of series: ADME, organism-based. The settings on record: in vivo. The procedure, abridged:
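Patients with relapsed solid tumors (n=3) received carfilzomib IV at 20 mg/m2. Plasma was sampled on Days 1 and 16 of Cycle 1 before dosing, at end of administration, and at 5, 15, 30 min and 1, 2, 4 h after. Samples underwent solid phase extraction and LC-MS/MS with d10-carfilzomib internal standard over 0.100–200 ng/mL. Parameters were derived noncompartmentally (constant IV infusion model) from actual elapsed time from infusion start.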

Series [3] in a line: Plasma protein binding in iv dosed human multiple myeloma patient at 15 mg/m'2 in first cycle and escalated to 20 mg/m'2 thereafter administered on days 1, 2, 8, 9, 15 and 16 of 28-day cycle over 2 to 10 mins by LC-MS/MS analysis. The settings on record: read-out: PPB (converted). Type of series: ADME, organism-based. In a few lines:
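Plasma taken at end of administration and 5 min after, on Days 1 and 15 of Cycle 1 and Day 15 of Cycle 2, was dialyzed 6 h at 37°C against pH 7.4 sodium phosphate buffer by rapid equilibrium dialysis. Samples were matrix-matched, extracted by acetonitrile precipitation and quantified by LC-MS/MS.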

As for `CC(C)C[C@H](NC(=O)[C@H](CCc1ccccc1)NC(=O)CN1CCOCC1)C(=O)N[C@@H](Cc1ccccc1)C(=O)N[C@@H](CC(C)C)C(=O)[C@@]1(C)CO1` [CARFILZOMIB], the Drug metabolism is 0.015 min⁻¹ in series [1] and “metabolite_detected” with Plasma. The same compound gave a half-life in series [2] of 1.1 h. In addition, in series [3], the fraction unbound is 0.024.

The values are drawn from ChEMBL document CHEMBL3526139, “Clinical pharmacokinetics, metabolism, and drug-drug interaction of carfilzomib” (Drug Metab Dispos, 2013).
